The values below come from ChEMBL document CHEMBL3804758, “Click-based synthesis and antitubercular evaluation of novel dibenzo[b,d]thiophene-1,2,3-triazoles with piperidine, piperazine, morpholine and thiomorpholine appendages” (Bioorg Med Chem Lett, 2016).

Each structure is given as a SMILES string. ≈ marks a conversion by molar mass, not a printed value.

The term MIC denotes the smallest concentration in the dilution series that meets the test's criterion for growth inhibition. Read a low MIC as inhibition by little substance.

The assay has as its system Mycobacterium tuberculosis. Put plainly: Antimycobacterial activity against Mycobacterium tuberculosis H37Rv ATCC 27294 after 28 days by agar dilution technique. Particulars: H37Rv ATCC 27294, 672 h. It is filed as functional. In a few lines: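 Agar dilution in Middlebrook 7H11 with OADC supplement. Two-fold serial dilutions from 50.0 down to 0.4 µg/mL were incorporated into the agar. Inoculum of H37Rv came from fresh 7H11/OADC slants, suspended in saline diluted to […]. 5 μL was spotted per tube, incubated at 37 °C and read after 28 days. MIC was the lowest concentration giving complete growth inhibition, done in triplicate.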
In general terms: In agar dilution the substance is mixed into plates at graded concentrations.
The molecule `Cc1ccc(-c2cn(C(CN3CCNCC3)c3ccc4sc5ccccc5c4c3)nn2)cc1` (stereo not drawn) showed an MIC of 6.25 µg/mL (≈ 13.8 µM).
For the molecule `CCCCc1cn(C(CN2CCNCC2)c2ccc3sc4ccccc4c3c2)nn1` (stereo not drawn), 12.5 µg/mL (≈ 29.8 µM) was the least that counted as inhibitory (MIC).
In turn, `c1ccc(-c2cn(C(CN3CCNCC3)c3ccc4sc5ccccc5c4c3)nn2)cc1` (stereo not drawn) had an MIC of 12.5 µg/mL (≈ 28.4 µM).
In the case of `O=[N+]([O-])c1ccc(-c2cn(C(CN3CCCCC3)c3ccc4sc5ccccc5c4c3)nn2)cc1` (stereo not drawn) it was 50 µg/mL (≈ 103 µM).
Regarding `Cc1ccc(-c2cn(C(CN3CCCCC3)c3ccc4sc5ccccc5c4c3)nn2)cc1` (stereo not drawn), the MIC came out at 50 µg/mL (≈ 110 µM).
Molecule `Fc1ccc(-c2cn(C(CN3CCNCC3)c3ccc4sc5ccccc5c4c3)nn2)c(Cl)c1` (stereo not drawn) gave an MIC of 1.56 µg/mL (≈ 3.17 µM).
The same measure for `Cc1ccc(-c2cn(C(CN3CCN(CCO)CC3)c3ccc4sc5ccccc5c4c3)nn2)cc1` (stereo not drawn): 50 µg/mL (≈ 100 µM); for `CCCCc1cn(C(CN2CCN(CCO)CC2)c2ccc3sc4ccccc4c3c2)nn1` (stereo not drawn): 6.25 µg/mL (≈ 13.5 µM).
`CC(C)(C)c1ccc(-c2cn(C(CN3CCSCC3)c3ccc4sc5ccccc5c4c3)nn2)cc1` (stereo not drawn) yielded an MIC of 6.25 µg/mL (≈ 12.2 µM).
Consider `Fc1ccc(-c2cn(C(CN3CCCCC3)c3ccc4sc5ccccc5c4c3)nn2)c(Cl)c1` (stereo not drawn), for which the lowest concentration to inhibit growth (MIC) was 50 µg/mL (≈ 102 µM).
In turn, `O=[N+]([O-])c1ccc(-c2cn(C(CN3CCNCC3)c3ccc4sc5ccccc5c4c3)nn2)cc1` (stereo not drawn) came in with an MIC of 3.12 µg/mL (≈ 6.44 µM).
In turn, `c1ccc(-c2cn(C(CN3CCOCC3)c3ccc4sc5ccccc5c4c3)nn2)cc1` (stereo not drawn) returned an MIC of 50 µg/mL (≈ 113 µM).
Consider `CC(C)(C)c1ccc(-c2cn(C(CN3CCN(CCO)CC3)c3ccc4sc5ccccc5c4c3)nn2)cc1` (stereo not drawn), for which it took 25 µg/mL (≈ 46.3 µM) to inhibit growth (MIC).
As to `CCCCc1cn(C(CN2CCOCC2)c2ccc3sc4ccccc4c3c2)nn1` (stereo not drawn), 50 µg/mL (≈ 119 µM) was the least that counted as inhibitory (MIC).
Take `Cc1ccc(-c2cn(C(CN3CCOCC3)c3ccc4sc5ccccc5c4c3)nn2)cc1` (stereo not drawn): inhibition of growth (MIC) required 25 µg/mL (≈ 55 µM).
In the case of `O=[N+]([O-])c1ccc(-c2cn(C(CN3CCN(CCO)CC3)c3ccc4sc5ccccc5c4c3)nn2)cc1` (stereo not drawn) it was 12.5 µg/mL (≈ 23.6 µM); in that of `O=[N+]([O-])c1ccc(-c2cn(C(CN3CCOCC3)c3ccc4sc5ccccc5c4c3)nn2)cc1` (stereo not drawn), 50 µg/mL (≈ 103 µM); in that of `Fc1ccc(-c2cn(C(CN3CCSCC3)c3ccc4sc5ccccc5c4c3)nn2)c(Cl)c1` (stereo not drawn), 12.5 µg/mL (≈ 24.6 µM).
Molecule `CCCCc1cn(C(CN2CCSCC2)c2ccc3sc4ccccc4c3c2)nn1` (stereo not drawn) registered an MIC of 25 µg/mL (≈ 57.3 µM).
On to `OCCN1CCN(CC(c2ccc3sc4ccccc4c3c2)n2cc(-c3ccc(F)cc3Cl)nn2)CC1` (stereo not drawn), for which it took 12.5 µg/mL (≈ 23.3 µM) to inhibit growth (MIC).
On to `c1ccc(-c2cn(C(CN3CCCCC3)c3ccc4sc5ccccc5c4c3)nn2)cc1` (stereo not drawn), for which the MIC was 0.78 µg/mL (≈ 1.78 µM).
As for `CC(C)(C)c1ccc(-c2cn(C(CN3CCCCC3)c3ccc4sc5ccccc5c4c3)nn2)cc1` (stereo not drawn), the MIC amounted to 3.12 µg/mL (≈ 6.31 µM).
In the case of `OCCN1CCN(CC(c2ccc3sc4ccccc4c3c2)n2cc(-c3ccccc3)nn2)CC1` (stereo not drawn) it was 12.5 µg/mL (≈ 25.8 µM); in that of `Fc1ccc(-c2cn(C(CN3CCOCC3)c3ccc4sc5ccccc5c4c3)nn2)c(Cl)c1` (stereo not drawn), 25 µg/mL (≈ 50.7 µM); in that of `O=[N+]([O-])c1ccc(-c2cn(C(CN3CCSCC3)c3ccc4sc5ccccc5c4c3)nn2)cc1` (stereo not drawn), 25 µg/mL (≈ 49.8 µM).
In the case of `CC(C)(C)c1ccc(-c2cn(C(CN3CCOCC3)c3ccc4sc5ccccc5c4c3)nn2)cc1` (stereo not drawn) it was 6.25 µg/mL (≈ 12.6 µM).
On to `Cc1ccc(-c2cn(C(CN3CCSCC3)c3ccc4sc5ccccc5c4c3)nn2)cc1` (stereo not drawn), for which it took 12.5 µg/mL (≈ 26.6 µM) to inhibit growth (MIC).
The same measure for `CCCCc1cn(C(CN2CCCCC2)c2ccc3sc4ccccc4c3c2)nn1` (stereo not drawn): 0.78 µg/mL (≈ 1.86 µM).
The same measure for `c1ccc(-c2cn(C(CN3CCSCC3)c3ccc4sc5ccccc5c4c3)nn2)cc1` (stereo not drawn): 50 µg/mL (≈ 109 µM); for `CC(C)(C)c1ccc(-c2cn(C(CN3CCNCC3)c3ccc4sc5ccccc5c4c3)nn2)cc1` (stereo not drawn): 6.25 µg/mL (≈ 12.6 µM).
Take `CC[C@@H](CO)NCCN[C@@H](CC)CO` [ETHAMBUTOL]: the MIC was 3.13 µg/mL (≈ 15.3 µM).
In the case of `NNC(=O)c1ccncc1` [ISONIAZID] it was 0.1 µg/mL (≈ 0.729 µM); in that of `NC(=O)c1cnccn1` [PYRAZINAMIDE], 50 µg/mL (≈ 406 µM).
